Assay results from the RNAGym collection of RNA variant scans (doi:10.1126/science.aae0568).
This sample holds only a part of the variants without activity.

B1: tRNA (parent)
chain: GUUCCGUUGGCGUAAUGGUAACGCGUCUCCCUCCUAAGGAGAAGACUGCGGGUUCGAGUCCCGUACGGAACG

Variants of: B1
Experiment: yeast fitness relative to wild type (ratio to wild type); higher = fitter; tRNA-Arg(CCU), competitive growth, 37 C, YPD
In short: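 Variants of the tRNA-Arg(CCU) gene were chemically synthesised with a 3% per-site mutation rate across 69 sites and placed at the native genomic locus in Saccharomyces cerevisiae. Six parallel replicates of the pooled strains were competed in YPD at 37°C for 24 hours, and gene amplicons from the start and end populations were read by 100-nucleotide paired-end sequencing. Darwinian fitness relative to wild type was derived from changes in genotype frequencies. Genotypes required ≥ 100 starting reads, and estimates < 0.5 were set to 0.5.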

Variant | yeast fitness
GUUCCGUUGGCGUGAUGGUAACGAAUCUCCAUCCUAAGGAGAAGACUGCGGGUUCGAGUCCCGUACGGAACG [A14G C24A G25A C31A] | ≤ 0.5
GUUCCGUUGGCGUGAUGGUAAUGCGUCUCCCUCCUAAGGAGAAGAGUGCGGGUUCGAGUGCCGUACGGAACG [A14G C22U C46G C60G] | ≤ 0.5
GUUCCGUUGGCGUGAUGGUAACGCGUCUCCCUCCUAAGGUGAAGACUGCGGGUUCGAGUCCCGUACGGAACG [A14G A40U] | 0.904
GUUCCGUUGGCGUGAUGGUAACGCGUCUCCCUCCUAAGGCGAAGACUGCGGGUUCGAGUCCCGUACGGAACG [A14G A40C] | 1
GUUCCGUUGGCGUGAUGGUAACGCGUCUCCCUCCUAAGGGGAAGACUGCGGGUUCGAGUCCCGUACGGAACG [A14G A40G] | 0.856
GUUCCGUUGGCGUGAUGGUAACGCGUCUCCCUCCUAAGGAGAAGACUGCGGGUUCGAGUCCCGUGCGGAACG [A14G A65G] | 0.887
GUUCCGUUGGCGUGAUGGUAAAGCGUUUUCCUCCUAAGGAGAAGACUGCUGGUCCGAGUCCCGUACGCAACG [A14G C22A C27U C29U G50U U54C G68C] | ≤ 0.5
GUUCCGUUGGCGUGAUGGUAACGCGUCUCCCUCCUAAGGAGCAGACUGCCGGUUCGAGUCCCGUAUGGAACG [A14G A42C G50C C66U] | ≤ 0.5
GUUCCGUUGGCGUGAUGGUAACGGGUCUCCCUCCUCAGGAGAAGACUGCGGGUUCGAGUCCCGUACGGACCG [A14G C24G A36C A70C] | ≤ 0.5
GUUCCGUUGGCGUGAUGGUAACGCGUCUCCCUCCUAAGGAGAAGCCUGCGGGUUCGAGUCCCGUAUGGAACG [A14G A45C C66U] | 0.582
GUUCCGUUGGCGUGAUGGUAAAGCGUCUCCCUCCUAAGGAGAAGACUGCGGGUUCGUGUCCCGUACGGAACG [A14G C22A A57U] | ≤ 0.5
GUUCCGUUGGCGUGAUGGUAAUGCGUCUCCCUCCUAAGGAGAAGACUGCGGGUUCGAGUCCCGUACGGAACG [A14G C22U] | 0.783
GUUCCGUUGGCGUGAUGGUAAAGCGUCUCCCUCCUAAGGAGAAGACUGCGGGUUCGAGUCCCGUACGGAACG [A14G C22A] | 0.982
GUUCCGUUGGCGUGAUGGUAACGCGUCUCCCUCCUGAGGAGAAGACUGCGGGUUCGAGUCCCGUAUGGAACG [A14G A36G C66U] | 0.606
GUUCCGUUGGCGUGAUGGUAACGCGUCUCCCUCCUAUGGAGAAGACUGCGGGUUCGAGUCACGUACGGAACG [A14G A37U C61A] | ≤ 0.5
GUUCCGUUGGCGUGAUGGUAACGCGUCUCCCUCCUAAGGGAAAGUCCGCGGGUUCGAGUCCCGUACGGAACG [A14G A40G G41A A45U U47C] | ≤ 0.5
GUUCCGUUGGCGUGAUGGUAAGGCGUCUCCCUCCGAAGGCGAAGACUGCGGGUUCGAGUCCCGUACGGAUCG [A14G C22G U35G A40C A70U] | ≤ 0.5
GUUCCGUUGGCGUGAUGGUAACGCGUCUCCCUCCUAAGGAGAAGACUGCGGGUUCGAGUCCCGUGCGGAUCG [A14G A65G A70U] | 0.566
GUUCCGUUGGCGUGAUGGUAACGCGUCUCCCUCCUAAGGUGAAAACUGCGGGUUCGAGUCCCGUUCGGAACG [A14G A40U G44A A65U] | ≤ 0.5

Variant | yeast fitness
GUUCCGUUGGCGUGAUGGUAAGGCGUCUCACUCCUAAGGAGAAGACUGCGGGUUCGAGUCCCGUACGGAACG [A14G C22G C30A] | 0.528
GUUCCGUUGGCGUGAUGGUAACGCGUCUCCCUCCUAAGGAGAUGACUGCUGGUUCGAGUCCCGUACGCAACG [A14G A43U G50U G68C] | ≤ 0.5
GUUCCGUUGGCGUGAUGGUAACGCGUCUCCCUCCUAGGGAGAAGACUGCGGGUUGGAGUCCCGUACGGAACG [A14G A37G C55G] | ≤ 0.5
GUUCCGUUGGCGUGAUGGUAACGCGUCUCCCUCCUGAGGAGACGACUGCGGGUUCGAGUCCCGUUCGGAACG [A14G A36G A43C A65U] | ≤ 0.5
GUUCCGUUGGCGUGAUGGUAUCGCGUCUCCCUCCUAAGGAGAAGACUGCGGGUUCGAGACCCGUACGGAACG [A14G A21U U59A] | ≤ 0.5
GUUCCGUUGGCGUGAUGGUAUCGCGUCUCCCUCCUAAGGAGAAGACUGCGGGUUCGAGUCCCGUACGCAACG [A14G A21U G68C] | ≤ 0.5
GUUCCGUUGGCGUGAUGGUAAUGCGUCUCCCUGCUAAGGAGAAGACUGCGGGUUCGAGUCCCGUACGGAACG [A14G C22U C33G] | ≤ 0.5
GUUCCGUUGGCGUGAUGGUAACGCGUCUCCCUCCUAAGGAGAAGACUGCGGGUUCGAGUCCCGUACGGCACG [A14G A69C] | 0.729
GUUCCGUUGGCGUGAUGGUAAAGCGUAUUCCUCCUAAGGAGCAGACUGCGGGUUCGAGUCCCGUACGGAACG [A14G C22A C27A C29U A42C] | ≤ 0.5
GUUCCGUUGGCGUGAUGGUAAUGCGUCUCCCUCUUAAGGAGAAGACUGCGCGUUCGAAUCCCGUACGGAACG [A14G C22U C34U G51C G58A] | ≤ 0.5
GUUCCGUUGGCGUGAUGGUAAUGCGUCUCCCUCUUAAGGAGAAGACUGCGGGUUAGAGUCCCGUACGGAACG [A14G C22U C34U C55A] | 0.583
GUUCCGUUGGCGUGAUGGUAACGCGUCUCCCUCCUAAGGUGAAGACUGCGGGUUCGACUCCCGUACGGAACG [A14G A40U G58C] | 0.706
GUUCCGUUGGCGUGAUGGUAAUGCGUCUGCCUGCUAGGGAGAAGACUGCGGGUUCGAGUCCCGUACGGAACG [A14G C22U C29G C33G A37G] | ≤ 0.5
GUUCCGUUGGCGUGAUGGUAACGCGUCUCCCUCCUAUGGAGAAGACUGCGGGUUCGAGUCCCGUACGGAACG [A14G A37U] | 0.584
GUUCCGUUGGCGUGAUGGUAAAGCGUCUGGCUCCUAAGGAGAAGACUUCGGGUUCGAGUCCCGUACGGAACG [A14G C22A C29G C30G G48U] | 0.618
GUUCCGUUGGCGUGAUGGUAACGCGUCUCCCUCCUAAGGCGAAGACUGCGGGUUCGAGUGCCGUACGGAACG [A14G A40C C60G] | 0.757
GUUCCGUUGGCGUGAUGGUAACGCGUCUCCCUCCUUAGGAGAAGACUGCGGGUUCGACUCCCGUACGGAACG [A14G A36U G58C] | ≤ 0.5
GUUCCGUUGGCGUGAUGGUAACGCGUCUCCCUCCUAAGGAGGAGACUGCGGGUUCGAGUCCCGUACGGAACG [A14G A42G] | 0.778
